Screens deposited in PubChem BioAssay by several laboratories.
An excerpt weighted towards active compounds, which were near 1.6% of everything screened.
Platelet DG rel: platelet dense granule release activity; human platelet-rich plasma, SFLLRN dense granule ATP release, luminescence; 300,000 compounds, 0.22% hits; inhibition, %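 (compounds screened at 7.5 µM in platelet-rich plasma)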; AID 1663;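 active = mean replicate score, as percent of positive control, at or above 50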
FLuc stim CS: affects firefly luciferase, flagging false hits in luciferase stimulation screens. P08659. ATPlite luciferase biochemical, luminescence, 10 min; 0 = ATP-free wells, 1 = DMSO control. activation factor at 10 µM. 200,000 tested, under 10 active;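 active = luciferase activation factor, scaled between plate controls, of at least 2 with compound at 10 µM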
Target sequence (P08659 whole entry, looked up): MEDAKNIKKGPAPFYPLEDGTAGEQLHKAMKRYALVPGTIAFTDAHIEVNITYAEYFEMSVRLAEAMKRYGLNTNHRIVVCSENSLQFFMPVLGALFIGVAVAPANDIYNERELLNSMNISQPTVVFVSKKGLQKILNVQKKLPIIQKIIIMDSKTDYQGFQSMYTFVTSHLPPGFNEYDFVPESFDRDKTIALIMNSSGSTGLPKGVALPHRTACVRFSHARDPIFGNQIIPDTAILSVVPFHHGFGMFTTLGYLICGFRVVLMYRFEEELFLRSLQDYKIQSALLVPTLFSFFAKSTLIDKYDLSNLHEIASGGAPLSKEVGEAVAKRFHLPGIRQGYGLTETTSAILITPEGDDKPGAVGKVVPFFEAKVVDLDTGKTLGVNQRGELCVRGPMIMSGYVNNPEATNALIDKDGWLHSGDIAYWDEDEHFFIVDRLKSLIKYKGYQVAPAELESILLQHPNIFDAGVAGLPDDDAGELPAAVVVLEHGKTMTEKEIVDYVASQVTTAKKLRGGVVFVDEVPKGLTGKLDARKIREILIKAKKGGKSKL
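System: cell-free luciferase reagent; medium: PBS as buffer for the ATP substrate; doses: test compounds dosed from 2 mM stocks in 100% DMSO; incubation: 10 min, room temperature; measured by: luminescence from luciferase reaction; read-out: luciferase activation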
PPC-1+TRAIL kill: compounds killing PPC-1 cancer cells with TRAIL present (potentiator screen, no TRAIL-free arm); PPC-1 cells + TRAIL, ATPLite viability luminescence; cell killing (% activity), % at 4 µM or 5 µM; 220,000 compounds, 0.41% hits;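 active = cell killing above 50% in the first pass at 4 µM, then a duplicate retest at 5 µM averaging 50% or more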
FLuc inh counter: inhibits firefly luciferase, flagging false hits in luciferase inhibition screens. ATPLite firefly luciferase biochemical luminescence, 10 min. 200,000 compounds, 1.5% hits. P08659. inhibition, % at 10 µM;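 active = inhibition above about 50% when tested at 10 µM, limit read from the data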
TRAIL sens C8: caspase-8 TRAIL sensitization; inhibition (viability loss, TRAIL sensitization), % at 10 µM; NB7+C8 cells + TRAIL, ATPlite viability luminescence; 360,000 compounds, 1% hits; AID 624354;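 active = compounds causing at least 50% loss of cell viability in the single-dose screen, relative to plate controls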
Hits are given with their value; . = inactive; / = no result given.

SMILES | Platelet DG rel | FLuc stim CS | PPC-1+TRAIL kill | FLuc inh counter | TRAIL sens C8
COc1ccc(C(C)(NC(C)=O)c2nc(-c3ccc(F)cc3OC)cs2)cc1 (stereo not drawn) | / | / | / | / | .
CC1(C)Cc2nc3sc4c(SCC(=O)NCc5ccccc5)ncnc4c3cc2CO1 | . | . | . | . | .
COc1ccc2c(c1)CC/C(=C/c1ccco1)C2=O | . | . | . | 81 | .
COc1cc2c(cc1OC)-c1cc(Nc3cccc(F)c3)nc(=O)n1CC2 | 71 | / | / | / | .
Cc1cc(N)n(-c2nc3ccccc3s2)n1 | . | . | / | 75 | .
COc1ccc(NC(=O)c2cc3ccc(O)cc3o/c2=N\O)cc1 | . | / | / | / | 74
O[C@H]1C[C@H](c2ccccc2)N(Cc2cccs2)C[C@@H]1n1cc(C2CC2)nn1 | / | / | / | / | .
Cc1cc(C(=O)Nc2nnc(C3CCCCC3)s2)no1 | . | . | . | . | .
COc1ccc(S(=O)(=O)NC(=O)C2(C)CCN2C(=O)COc2ccc(Cl)cc2)cc1OC (stereo not drawn) | / | / | / | / | .
O=C1c2ccccc2/C(=C\C#Cc2ccccn2)N1c1ccccc1 | / | / | / | / | 74
Cc1nc2c(-c3ccccc3)c(C)nn2c(N)c1-c1ccccc1 | . | . | . | 68 | .
CCN(CC)C(=O)c1cccc(-c2csc(C(NC(C)=O)c3cccc(OC)c3)n2)c1 (stereo not drawn) | / | / | / | / | .
CC(C)c1ccc2nc(N)sc2c1 | . | . | . | 67 | .
CCc1ccc(-c2cc(C(=O)NCc3ccccn3)c3ccccc3n2)cc1 | . | . | . | 61 | 60
N#CC(=C1CCCC1)c1nc(-c2ccccc2)cs1 | . | . | . | 54.2 | .
COC(=O)c1ccc(/C=C(\C#N)c2nc3ccccc3s2)cc1 | . | . | . | . | .
O=[N+]([O-])c1cccc(CSc2nc3ccccc3[nH]2)c1 | . | . | . | . | .
Cc1ccc2nc(CSc3nc(C)ccc3C#N)[nH]c2c1 | . | . | . | 65 | .
Nc1nonc1N/N=C\c1ccccc1 | . | / | . | / | .
Cc1nc(-c2ccc(NC(=O)c3ccc(Br)o3)cc2)cs1 | . | / | / | / | 55
FC(F)(F)c1cccc(Sc2nc(-c3ccccc3)nnc2C(F)(F)F)c1 | . | . | . | . | 51.0
COC(=O)CSc1ncnc2c1sc1nc3c(cc12)COC(C)(C)C3 | . | . | . | . | 73
O=C1C=CC(=O)C(CNc2ccc(C(=O)OCc3ccccc3)cc2)=C1 | / | / | / | / | 91
O=C(Nc1ccc2c(c1)OCO2)c1cc(C2CCCCN2S(=O)(=O)Cc2ccccc2)on1 (stereo not drawn) | / | / | / | / | .
COc1ccc(N2CSC(=S)N(c3ccc(OC)cc3)C2)cc1 | / | / | / | / | .
SMILES | Platelet DG rel | FLuc stim CS | PPC-1+TRAIL kill | FLuc inh counter | TRAIL sens C8
COC(=O)[C@@]12C[C@@H](CC(=O)NCc3ccc(C)o3)C(=O)N(Cc3ccc4c(c3)OCO4)C1=CCC(C)(C)C2 | / | / | / | / | .
Cc1ccc(NC(=O)c2cc3c(s2)CCCC3)cc1 | . | . | . | . | .
Cc1ccc(NC(CC(=O)c2ccccc2)C(=O)O)cc1Cl (stereo not drawn) | . | / | . | / | .
Cc1cc(C)c(S(=O)(=O)/N=C2\C=C(Nc3ccc(C(=O)O)cc3)C(=O)c3ccccc32)c(C)c1 | . | / | / | / | 58
CCc1ccc(NC(=O)Nc2cccs2)cc1 | . | . | . | 85 | 54
CCCc1ccc(-c2cc(C(=O)NC3=NCCS3)c3ccccc3n2)cc1 | . | . | 54 | 85 | 72
CCn1c(C)cc(C=C2C(=O)c3ccccc3C2=O)c1C | . | . | . | 79 | .
OC[C@H]1O[C@@H](n2cnc3c(NC4CCCC4)nc(Cl)nc32)[C@H](O)[C@@H]1O | / | / | / | / | .
O=C(Nc1nc(=O)[nH]s1)c1ccccc1 | . | . | . | . | .
O=C1NC[C@@H](CCCCN2C[C@H](Cc3ccc(O)cc3)N(CC3CCCCC3)C(=O)C2=O)N(CCC2CCCCC2)C1=O | / | / | / | / | .
COCCNC(=O)C1(C)CCN(C(=O)c2nc(C)oc2C)C1 (stereo not drawn) | / | / | / | / | .
CC1(C(=O)Nc2ccc3c(c2)OCCO3)CCC(=O)N1CCc1c[nH]c2ccccc12 (stereo not drawn) | / | / | / | / | .
O=C(Nc1cccc2c1CCCC2)c1cc(C2CCCCN2C(=O)CCCc2ccccc2)on1 (stereo not drawn) | / | / | / | / | .
O=C1C(=Cc2ccco2)C(=O)c2ccccc21 | . | . | . | . | .
Cc1noc(C)c1COC(=O)c1ccc(-c2nc3ccccc3s2)s1 | . | . | . | . | .
CC(C)C[C@H]1CNC(=O)C(=O)N1C[C@H]1CCCN1C[C@H](CC(C)C)N1C[C@H](CC(C)C)N(CCc2ccccc2)C(=O)C1=O | / | / | / | / | .
Cc1ccc(NC(=O)c2scc3c2CCCC3)cc1 | . | . | . | 75.1 | .
